Assay outcomes from PubChem BioAssay.
KCNQ1 act: potentiates or activates the human KCNQ1 potassium channel. P51787. CHO-K1 KCNQ1, thallium flux FluxOR fluorescence; stronger effect = higher value. B-score at 10 µM. hit rate 0.35% among 310,000. AID 2648;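 active means fluorescence ratio B-score, a plate-corrected score, at least three library SD, with initial intensity B-score within 5 SD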
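Assay system: CHO-K1 cells stably expressing KCNQ1. Medium: assay buffer for compound exposure, DMSO matched across wells. Timing: 37 °C overnight plating, 90-min dark dye load, 20-min compound pretreatment. Signal: kinetic FluxOR fluorescence, 10 s baseline plus 110 s post-stimulus.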
KCNK9 block: inhibitors of human KCNK9 two-pore domain potassium channel; HEK293 KCNK9, FluxOR thallium flux fluorescence; stronger effect = lower value; B-score at 10 µM; hit rate 1.2% among 310,000;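 active means ratio B-score over 3 SD below the library mean, with starting fluorescence within 5 SD of its mean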;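 further: negative B-score means less thallium flux so channel inhibition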
KCNK3 inh: human KCNK3 channel inhibition, primary screen; O14649; hit rate 0.84% among 340,000; CHO-KCNK3 thallium flux, FluxOR fluorescence; stronger effect = lower value; B-score at 10 µM;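 active means B-score under library mean minus 4 SD, starting fluorescence ratio at most library mean plus 5 SD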;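 further: more negative B-score means stronger inhibition of thallium flux through KCNK3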
hERG protect: hERG (human) protection from proarrhythmic block; CHO-hERG, FluxOR thallium flux, dofetilide IC70 present; AID 1511; hit rate 0.51% among 310,000; activation (rescue from dofetilide block), less the hit threshold, % at 10 µM; Q12809;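 active means activation above the mean of controls blocked by dofetilide plus 5 SD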;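 further: thallium influx through hERG after potassium depolarization seen as dye fluorescence rise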
Target sequence (Q12809 whole entry, looked up): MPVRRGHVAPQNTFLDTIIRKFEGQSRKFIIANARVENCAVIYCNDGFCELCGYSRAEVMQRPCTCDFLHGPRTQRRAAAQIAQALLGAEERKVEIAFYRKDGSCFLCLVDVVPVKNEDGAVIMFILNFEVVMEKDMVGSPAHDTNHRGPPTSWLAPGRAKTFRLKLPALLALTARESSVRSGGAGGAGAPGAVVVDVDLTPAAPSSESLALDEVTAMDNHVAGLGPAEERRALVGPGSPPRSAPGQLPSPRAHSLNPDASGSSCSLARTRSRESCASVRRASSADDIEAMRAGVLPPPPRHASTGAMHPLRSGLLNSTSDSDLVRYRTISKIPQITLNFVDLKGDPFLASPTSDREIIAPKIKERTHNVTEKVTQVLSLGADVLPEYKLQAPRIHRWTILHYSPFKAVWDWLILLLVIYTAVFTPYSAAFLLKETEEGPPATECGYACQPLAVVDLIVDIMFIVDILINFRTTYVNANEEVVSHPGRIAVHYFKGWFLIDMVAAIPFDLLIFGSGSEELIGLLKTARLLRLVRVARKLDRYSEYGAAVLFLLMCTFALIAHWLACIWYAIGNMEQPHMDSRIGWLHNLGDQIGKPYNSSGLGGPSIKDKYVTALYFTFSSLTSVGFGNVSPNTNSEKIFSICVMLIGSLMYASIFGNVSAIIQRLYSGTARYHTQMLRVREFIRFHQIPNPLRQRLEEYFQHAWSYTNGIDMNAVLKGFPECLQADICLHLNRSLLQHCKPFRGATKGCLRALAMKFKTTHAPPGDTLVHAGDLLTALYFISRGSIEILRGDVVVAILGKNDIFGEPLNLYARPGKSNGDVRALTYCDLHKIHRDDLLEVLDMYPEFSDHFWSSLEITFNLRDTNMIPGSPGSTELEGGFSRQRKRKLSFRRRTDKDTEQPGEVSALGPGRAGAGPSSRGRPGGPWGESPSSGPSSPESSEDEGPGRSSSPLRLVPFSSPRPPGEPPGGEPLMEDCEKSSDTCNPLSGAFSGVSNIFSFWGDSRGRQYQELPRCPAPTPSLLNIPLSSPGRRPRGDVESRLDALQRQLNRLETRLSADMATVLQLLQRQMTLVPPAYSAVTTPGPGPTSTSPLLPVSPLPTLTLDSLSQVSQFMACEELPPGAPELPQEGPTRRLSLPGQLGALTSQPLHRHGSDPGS
KCNQ1 block: blocks the human KCNQ1 potassium channel | B-score at 10 µM | CHO-K1 KCNQ1, FluxOR thallium flux fluorescence; stronger effect = higher value | hit rate 1.3% among 310,000 | P51787;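 active means compounds whose thallium flux B-score, printed positive for inhibition, exceeds three library SD while starting fluorescence stays within three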;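 further: channel opened by potassium depolarization with thallium stimulus after 20 min compound exposure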
PHOSPHO1 block: blocks human PHOSPHO1 phosphatase activity. hit rate 1.1% among 290,000. inhibition, % at 13.3 µM. AID 1565. recombinant PHOSPHO1, absorbance phosphatase assay; in the data active means inhibition above about 60%
KCNK3 confirm: confirmation of human KCNK3 two-pore domain potassium channel inhibitors. hit rate 99% among 2,400. ratio percent of control, % at 10 µM. shares compounds with KCNK3 inh. CHO-KCNK3 thallium flux, FluxOR fluorescence; 0% buffer, 100% carvedilol maximal block;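 active means ratio percent of control, averaged over triplicates, above buffer control mean plus 5 SD, cut at about 64% in these data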;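 further: ratio is the fluorescence rise from min to max over baseline after thallium stimulus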
KCNK3 noninduced: counter-screen for KCNK3 inhibitors: effect in non-induced cells. thallium flux ratio (lower = more inhibition) at 10 µM. hit rate 40% among 2,400. AID 651747. shares compounds with KCNK3 inh. non-induced KCNK3 parental cells, FluxOR thallium flux; stronger effect = lower value;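 active means thallium flux ratio, averaged over three wells, more than 5 SD below the buffer control mean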;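 further: host cells are CHO cells without KCNK3 induction; ratio is peak minus trough fluorescence over baseline then normalized to buffer controls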
* hit, by the source's call; i = inactive; / = no result given. Shown are actives, neighbours in structure and some others; about 4% of the full set was active somewhere.

SMILES | KCNQ1 act | KCNK9 block | KCNK3 inh | hERG protect | KCNQ1 block | PHOSPHO1 block | KCNK3 confirm | KCNK3 noninduced
Cc1ccc(NC(=O)c2ccc(Cl)c(S(=O)(=O)N3CCCCCC3)c2)nc1 | i | i | -9.65* | -8.7 | i | / | 114.7* | i
c1ccc(C2c3[nH]c4ccccc4c3CCN2Cc2cccn2-c2ccccn2)nc1 (configuration not stated) | i | i | i | -19.1 | i | 50.3 | / | /
CCC1CCCCN1S(=O)(=O)c1ccc(NC(=O)c2nc(S(C)(=O)=O)ncc2Cl)cc1 (configuration not stated) | i | i | -11.1* | -28.6 | i | 2.1 | 113.7* | 0.135*
CCC1CCCCN1S(=O)(=O)c1ccc(NC(=O)c2ccncc2)cc1 (configuration not stated) | i | i | -9.99* | -5.9 | i | 13.7 | 121.3* | i
O=C(CSc1ccc([N+](=O)[O-])cc1)NCC1CCCCC1 | i | i | i | -0.9 | i | 8.5 | / | /
Cc1c(N=C2N=C(NC(=O)NC(C)(C)C)c3ccccc32)c(=O)n(-c2ccccc2)n1C | i | i | i | -3.0 | i | 26.7 | / | /
COCC1CCCN(Cc2nc(Cc3ccccc3)no2)C1 (configuration not stated) | i | i | i | -5.3 | i | 49.8 | / | /
CN1CCN(CC#Cc2ccccc2)CC1CCO (configuration not stated) | i | i | i | -7.5 | i | 39.1 | / | /
CC(=O)Nc1cccc(NC(=O)c2cccc(S(=O)(=O)N3CCN(Cc4ccccc4)CC3)c2)c1 | i | i | i | -10.6 | i | / | / | /
O=C1NCCN(CC2CCN(CCc3ccc(Cl)c(Cl)c3)CC2)C1=O | / | / | i | / | / | / | / | /
CN(CCOc1ccc(Cl)cc1)CC(=O)Nc1ccc(OC(F)(F)F)cc1 | i | i | -9.12* | -4.5 | i | 24.1 | 108.3* | 0.154*
Cc1ccc(-c2nc(NC(=O)c3cc(C(C)(C)C)nn3C)sc2C)cc1Cl | i | i | -9.19* | -21.8 | 10* | 1.0 | 96.3* | 0.143*
CCN1C=C(Cc2ccc(F)cc2)C2=C(C1)C(c1ccc(F)cc1)C(C#N)=C(N)O2 (configuration not stated) | i | i | -9.72* | -12.0 | i | 16.2 | 110.3* | i
CCN(Cc1ccccc1)C(=O)c1cc2c(=O)oc3ccc(C)cc3c2s1 | i | i | -8.89* | -20.4 | 6* | 17.3 | 111.0* | 0.123*
Cc1cccc2cc(C3CC(c4ccco4)=NN3S(=O)(=O)c3ccccc3)c(Cl)nc12 (configuration not stated) | i | i | i | -19.1 | i | -6.4 | / | /
O=C(COC(=O)c1cc(Cl)ccc1[N+](=O)[O-])Nc1cccc2ccccc12 | i | i | i | -5.0 | i | -9.3 | / | /
COc1cccc(CN2CCN(c3ccc(F)cc3)C2=O)c1 | i | i | i | -0.7 | i | 23.9 | / | /
CCCN(c1nc(C)cc(OC)n1)S(=O)(=O)c1ccccc1 | i | i | -11.8* | -7.5 | i | 28.3 | 101.3* | i
O=S(=O)(NCC(c1ccco1)N1CCc2ccccc2C1)c1ccc(F)cc1 (configuration not stated) | i | i | i | -11.5 | i | / | / | /
Cc1ccc(OCCn2cc(C#N)c3ccccc32)cc1 | i | i | -9.5* | -6.5 | i | -8.3 | 100.7* | 0.152*
CCCS(=O)(=O)N1CCCC(C(=O)NCc2ccc(C)cc2)C1 (configuration not stated) | i | i | i | -1.4 | i | 7.0 | / | /
S=C(NCCc1ccccc1)Nc1ccc(Nc2ccccc2)cc1 | i | i | -9.3* | -6.8 | i | 14.0 | 126.0* | 0.133*
CN(CCOc1ccccc1)CC(=O)Nc1cccc(Br)c1 | i | i | -9.16* | -14.3 | i | 39.7 | 94.3* | i
Cc1cc(C)nc(N(C#N)Cc2cccc3ccccc23)n1 | i | i | -9.17* | -6.4 | i | -56.9 | 74.0* | i
CN(/C=C/C(=C/C=[N+](C)c1ccccc1)OCCCS(=O)(=O)[O-])c1ccccc1 | i | i | i | -16.6 | i | 16.5 | / | /
SMILES | KCNQ1 act | KCNK9 block | KCNK3 inh | hERG protect | KCNQ1 block | PHOSPHO1 block | KCNK3 confirm | KCNK3 noninduced
COc1cccc(N=CC2=C(O)CC(C)(C)CC2=O)c1 | i | i | i | -3.8 | i | -7.4 | / | /
CCOc1cc(/C=N/NC(=O)CN2CCOCC2)ccc1OCc1ccc(Cl)cc1 | i | i | -10.7* | -4.7 | i | -6.9 | 0.0 | i
Cc1ccc(C(=O)N/N=C\c2cccnc2)s1 | i | i | i | -6.8 | i | 37.0 | / | /
Cc1cc(C)cc(NC(=O)c2cccc3c2C(=O)N(C2CCCCC2)C3)c1 | i | i | -9.34* | -6.8 | i | -10.2 | 107.3* | i
Oc1ccc(Cl)cc1C1=NNC(c2cc(Br)cc3c2OCOC3)C1 (configuration not stated) | i | i | -8.78* | -3.2 | i | 32.3 | 96.0* | i
CC1C(=O)CC(c2ccccc2)NC1c1ccccc1 (configuration not stated) | i | i | i | -6.3 | i | 4.1 | / | /
Cc1ccc(OCc2nc(C#N)c(NCc3ccc4c(c3)OCO4)o2)cc1 | i | -7.75* | -12.3* | -4.9 | i | 20.3 | 148.3* | 0.134*
O=C1/C(=C/c2cccs2)CCC/C1=C\c1cccs1 | i | i | i | -12.3 | i | 42.6 | / | /
COc1ccc(CNC(=O)[C@H](C)N2C(=O)N3CCc4c([nH]c5ccccc45)[C@@]3(C)C2=O)cc1OC | i | i | i | -4.9 | i | 39.5 | / | /
O=c1c2ccccc2c(-c2ccccc2)nn1-c1cc(Cl)ccc1[N+](=O)[O-] | / | / | i | / | / | -12.1 | / | /
COCCN(C(=O)Nc1ccccc1OC)c1nc2ccccc2s1 | i | i | -11.2* | -9.4 | i | / | 114.3* | i
COC(=O)C1=C(C)N(C)C(=S)N(C)C1c1cccc(Br)c1 (configuration not stated) | i | i | i | -15.5 | i | 5.8 | / | /
O=C(N/N=C/C1C(c2ccccc2)C1(Cl)Cl)c1cccc(Br)c1 (configuration not stated) | i | -7.35* | -13* | -10.8 | 10* | 5.5 | 114.7* | i
Cc1ccc(/C=N/OC(=O)c2nn(C)cc2Cl)cc1 | i | i | i | -2.8 | i | 22.9 | / | /
Cc1ccc([N+](=O)[O-])c2c1C(N1CCCCC1)C(C)(C)O2 (configuration not stated) | i | i | i | 2.5 | i | 31.7 | / | /
COc1cc(NC(=O)CN2C(=O)COc3ccc(S(=O)(=O)N4CCCCC4)cc32)cc(OC)c1 | i | i | -8.81* | -10.4 | i | 41.2 | 113.0* | i
CC(C)(C)c1ccc(Cn2nnc3c(=O)[nH]c(C4CCN(C(=O)c5ccco5)CC4)nc32)cc1 | i | i | -8.94* | -5.3 | i | 22.5 | 121.7* | 0.146*
Cc1cc(C)c2nc3sc(C(=O)N4CCOCC4)c(N)c3cc2c1 | i | i | -10.7* | -22.2 | i | -34.5 | 115.0* | 0.133*
